Screening data deposited in PubChem by several laboratories.
This is a sample that favours compounds with a hit; in the whole collection about 1.3% have one here.
FAS-TE inh: FAS thioesterase domain inhibitors, primary screen, biochemical, fluorescence intensity, uHTS | recombinant FAS-TE, OMFH fluorogenic substrate, fluorescence endpoint | inhibition, % at 15 µM | hit rate 0.67% among 360,000;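 active means compounds whose normalised, plate-corrected inhibition of enzyme fluorescence in the single-dose primary screen is 50% or more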;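 further: 0% = DMSO with enzyme and 100% = substrate without enzyme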
MT1-MMP act inh: blockers of MT1-MMP proenzyme processing, primary screen, HT1080 RFP-PRO-GFP cells, GFP/RFP fluorescence. hit rate 0.061% among 360,000. GFP/RFP ratio fluorescence, overnight; percent of plate control window, DMSO zero. GFP/RFP ratio change, % at 20 µM. Matrix metalloproteinase-14 (Homo sapiens), P50281. AID 651647, 2012;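 active means GFP/RFP ratio change of at least 30% with cell ATP level not reduced by more than half and red fluorescence within 50% of control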
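Material: RFP-PRO-GFP reporter HT1080 cells. Dosing: single-point 20 µM compound, 1% DMSO. Controls: DMSO and RFP-L50D-GFP cell wells. Timing: cells overnight before dosing, compound overnight, 37 °C, 5% CO2. Measure: GFP/RFP fluorescence ratio.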
SKN-1 inh: suppressors of acrylamide-induced Pgst-4::GFP reporter in worms, primary screen, SKN-1 inhibitor project, whole organism, uHTS, GFP/RFP fluorescence ratio, strain VP596; C. elegans VP596 Pgst-4::GFP/RFP ratio, 24 h; hit rate 0.49% among 360,000; inhibition, % at 21.8 µM; AID 624304, 2012;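 active means interference check ratio from 0.5 to 1.5 plus GFP to RFP signal ratio inhibition reaching or exceeding a fixed threshold, cut at about 30% in these data, passing the limit was not always enough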
iPSC survival up: enhancers of single-cell hiPSC survival, primary screen, ATPlite luminescence; 100% = ROCK inhibitor wells, 0% = DMSO; survival enhancement, % at 20 µM; hit rate 0.044% among 360,000; in the data active means survival enhancement above about 18%;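 further: cells exposed to compounds for 16 hours before the ATP read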
DAGLB inh: DAGLB lipase inhibitors, primary screen, biochemical, fluorescence, HTS. HEK293T DAGLB membrane lysate, EnzChek fluorogenic substrate. inhibition, % at 5.17 µM. hit rate 0.059% among 340,000; in the data active means inhibition above about 34%;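 further: 0% = enzyme with vehicle and 100% = wells lacking enzyme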
MT1-MMP act val: MT1-MMP activation inhibitors, hit retest, confirmation, single concentration, fluorescence, HT1080 RFP-PRO-GFP cells; shares compounds with MT1-MMP act inh; GFP and RFP fluorescence ratio, overnight; inhibition, % at 20 µM; hit rate 10% among 200; AID 652235, 2013;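 active means inhibition of at least 50% in the primary cell screen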
Numbers without * were called inactive.

`Cc1cc2cc(CNC(=S)Nc3ccc(OC(F)F)cc3)ccc2n1C` gave FAS-TE inh -9, MT1-MMP act inh 47*, SKN-1 inh 46*, iPSC survival up 0, DAGLB inh 22 and MT1-MMP act val 19.
`CCCC(C(=O)Nc1ccc(C)c(S(=O)(=O)N2CCOCC2)c1)c1ccccc1` (centres undefined) gave FAS-TE inh 14, MT1-MMP act inh 2, SKN-1 inh -2, iPSC survival up 0 and DAGLB inh -1.
`CCc1nc2ccc(C(=O)NCCC(C)C)cn2c1N(CC)CCN(C)C` gave FAS-TE inh -9, MT1-MMP act inh -3, SKN-1 inh -4 and iPSC survival up 1.
For COc1ccc(/C=C(\NC(=O)c2ccc(OC)cc2)C(=O)NC(CCSC)C(=O)O)cc1 (centres undefined) the results were FAS-TE inh 1, MT1-MMP act inh 2, SKN-1 inh -10, iPSC survival up 9 and DAGLB inh -4.
Screening Nc1ccc(N2CCN(C(=O)c3ccco3)CC2)cc1 returned FAS-TE inh -11, MT1-MMP act inh 43*, SKN-1 inh 11, iPSC survival up 4, DAGLB inh 3 and MT1-MMP act val 1.
Screening CN(CCCS(=O)(=O)[O-])c1ccc(/C=C/c2ccc3ccccc3[n+]2C)cc1 returned FAS-TE inh -5, MT1-MMP act inh 40*, SKN-1 inh 37*, iPSC survival up 1, DAGLB inh 2 and MT1-MMP act val 17.
Screening Cc1ccc(C(=O)NC(=S)/C=C2\N(C)c3ccccc3C2(C)C)cc1 returned FAS-TE inh 30, MT1-MMP act inh 40*, SKN-1 inh 59, iPSC survival up -1, DAGLB inh 14 and MT1-MMP act val 23.
Screening COc1cccc2c1OC[C@@H](CO)[C@H]2N(C)C(=O)Nc1ccc(Cl)cc1Cl returned FAS-TE inh -1, MT1-MMP act inh 32*, SKN-1 inh -6, iPSC survival up -2, DAGLB inh -1 and MT1-MMP act val 13.
CCCCNC(=O)c1ccccc1C(=O)NCCCC was read as FAS-TE inh -1, MT1-MMP act inh 0, SKN-1 inh -2, iPSC survival up -2 and DAGLB inh -1.
`Cc1cccc2c1NC1(CCCC1)CC2C` (centres undefined) gave FAS-TE inh 7, MT1-MMP act inh 30*, SKN-1 inh 6, iPSC survival up 0 and MT1-MMP act val -1.
`O=C(Nc1ccc(OCc2ccccc2)cc1)Nc1nnc([C@H]2C[C@H](O)[C@@H](CO)O2)s1` gave FAS-TE inh -1, MT1-MMP act inh 10, SKN-1 inh 5 and iPSC survival up 4.
Screening CN1/C(=C\C=N\NC(=O)c2ccc(O)cc2)C(C)(C)c2ccccc21 returned FAS-TE inh -11, MT1-MMP act inh 59*, SKN-1 inh 77, iPSC survival up 0, DAGLB inh 6 and MT1-MMP act val 37.
O=C(OCc1ccccc1Cl)c1cc([N+](=O)[O-])ccc1N1CCOCC1 was read as FAS-TE inh 36, MT1-MMP act inh -2, SKN-1 inh 4, iPSC survival up 0 and DAGLB inh -4.
Screening COc1ccc(C2c3c(ccc4ccccc34)Oc3ncn4nc(-c5ccco5)nc4c32)cc1OC (centres undefined) returned FAS-TE inh 20, MT1-MMP act inh -5, SKN-1 inh 17, iPSC survival up -1 and DAGLB inh 2.
`CN1C(=O)/C(=C2/C=Cc3ccccc3N2CCCS(=O)(=O)O)SC1=S` gave FAS-TE inh 8, MT1-MMP act inh 42*, SKN-1 inh 32, iPSC survival up -2, DAGLB inh 17 and MT1-MMP act val 39.
Screening CCSc1nc(=S)n(Cc2ccccc2)c(C)c1C(C)=O returned FAS-TE inh 9, MT1-MMP act inh 35*, SKN-1 inh -1, iPSC survival up 2, DAGLB inh 1 and MT1-MMP act val 8.
Screening Cc1ccc(-c2csc(NC(=O)c3ccc(C)o3)n2)cc1 returned FAS-TE inh 25, MT1-MMP act inh 0, SKN-1 inh 12, iPSC survival up 4 and DAGLB inh -12.
COc1ccc(Nc2nc(N)c3ccccc3n2)c(OC)c1 was read as FAS-TE inh -2, MT1-MMP act inh 39*, SKN-1 inh 2, iPSC survival up 0, DAGLB inh 1 and MT1-MMP act val 27.
`CC[C@]12c3[nH]c4ccc(Cl)cc4c3CCN1C(=O)[C@@H](CC(=O)NCc1ccc(OC)c(OC)c1)C[C@@H]2C(=O)N1CCN(C(=O)C2CC2)CC1` gave FAS-TE inh 4, MT1-MMP act inh -2, SKN-1 inh -1, iPSC survival up 0 and DAGLB inh 2.
`Cc1ccc(C(O)c2ncc(-c3ccccc3F)[nH]2)c(C)c1` (centres undefined) gave FAS-TE inh -2, MT1-MMP act inh -1, SKN-1 inh 10 and iPSC survival up -1.
For Cc1cc2cc(CN3C(=O)c4ccccc4C3=O)ccc2n1C the results were FAS-TE inh 21, MT1-MMP act inh 32*, SKN-1 inh 46*, iPSC survival up 0, DAGLB inh 6 and MT1-MMP act val 13.
Screening CN(C)c1ccc(N=Cc2cccn2C)cc1 returned FAS-TE inh -8, MT1-MMP act inh 39*, SKN-1 inh 14, iPSC survival up 0, DAGLB inh 9 and MT1-MMP act val 2.
`O=C1NC[C@@H](CCCCN2C[C@H](Cc3ccc(O)cc3)N(CCC3CCCCC3)C(=O)C2=O)N(CC2CCCCC2)C1=O` gave FAS-TE inh 16, MT1-MMP act inh 7, SKN-1 inh 6 and iPSC survival up 0.
Cc1ccccc1NC(=O)Cc1nc(COC(=O)c2cccc([N+](=O)[O-])c2)cs1 was read as FAS-TE inh 14, MT1-MMP act inh 4, SKN-1 inh -12, iPSC survival up 1 and DAGLB inh 1.
For O=C(NNC(=O)c1sccc1-n1cccc1)Nc1ccc(F)cc1 the results were FAS-TE inh -4, MT1-MMP act inh 5, SKN-1 inh 8, iPSC survival up 2 and DAGLB inh -2.
